From paper PMC9029315 (RSC Advances, 2021)
pEC50, pIC50: −log10 of the molar value. Values after ≈ are worked out from the molar mass of the structure shown. Where two headings read alike, the source gives them in different places.

Columns and labels:
M. tb H37Rv strain [1] = settings: cited from earlier work
healthy cells = settings: read-out: Cytotoxicity to healthy cells, IC50; cited from earlier work
[2] = test system: KNS42 cells (paediatric GBM); test: KNS42 cell proliferation assay; assay type: cell-based; settings: Homo sapiens, KNS-42, 72 h, read-out: KNS42 prolif., IC50
Outline: (§1)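 Human cells were kept at 37 °C, 5% CO2 with pen/strep in RPMI/10% FBS (KNS42, BT-12, BT-16), EMEM/10% FBS (DAOY) or DMEM/15% FBS (HFF1). Seeding was 2000 cells/well (KNS42 4000), followed by overnight attachment. Compound medium (0.5, 1, 2.5, 5, 7.5, 10) or 0.1% DMSO control was then applied for 72 h. MTT absorbance was read at 570/600 nm, background subtracted, and IC50 calculated.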

[3] = molecular target: cannabinoid receptor 2 (CB2); settings: read-out: CB2 agonistic activity, EC50; cited from earlier work
human THP-1 cells = settings: cited from earlier work
M. tb H37Rv strain [4] = test: Anti-TB activity, microplate alamarBlue assay; assay type: cell-based, Mycobacterium tuberculosis; settings: H37Rv MIC values converted to μM; for MIC: Mycobacterium tuberculosis, H37RV, read-out: H37Rv, MIC, MABA; for H37Rv, MIC: MABA
Outline: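 Whole-cell M. tuberculosis H37Rv growth inhibition by microplate alamarBlue assay. MIC is the lowest concentration giving at least 90% reduction of bacterial growth, averaged over three individual measurements. It was then converted to molar units. Front-line anti-TB drugs served as positive controls.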

Vero cells = test: Cytotoxicity against Vero cells; assay type: cell-based; settings: SI = IC50(Vero)/MIC(H37Rv)
BT12 cells (AT/RT) [5] = test: BT12 cell viability assay; assay type: cell-based; settings: Homo sapiens, BT-12, 72 h, read-out: BT12 viability, IC50
Outline: (§2)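 Cultures were grown at 37 °C, 5% CO2 with pen/strep in RPMI/10% FBS (BT-12, BT-16), EMEM/10% FBS (DAOY) or DMEM/15% FBS (HFF1). Cells were plated at 2000 per well and incubated overnight. They were then exposed for 72 h to test compound (0.5–10, six levels) or 0.1% DMSO medium. PrestoBlue fluorescence was read at 560/590 nm, background removed, and IC50 derived.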

BT12 cells (AT/RT) [6] = test: BT12 cell proliferation assay; assay type: cell-based; settings: Homo sapiens, BT-12, 72 h, read-out: BT12 prolif., IC50
Outline: as §1

BT16 cells (AT/RT) [7] = test: BT16 cell viability assay; assay type: cell-based; settings: Homo sapiens, BT-16, 72 h, read-out: BT16 viability, IC50
Outline: as §2

BT16 cells (AT/RT) [8] = test: BT16 cell proliferation assay; assay type: cell-based; settings: Homo sapiens, BT-16, 72 h, read-out: BT16 prolif., IC50
Outline: as §1

[9] = test system: DAOY cells (medulloblastoma); test: DAOY cell viability assay; assay type: cell-based; settings: Homo sapiens, 72 h, read-out: DAOY viability, IC50
Outline: as §2

[10] = test system: DAOY cells (medulloblastoma); test: DAOY cell proliferation assay; assay type: cell-based; settings: Homo sapiens, 72 h, read-out: DAOY prolif., IC50
Outline: as §1

[11] = test system: HFF1 non-neoplastic human fibroblasts; test: HFF1 cell viability assay; assay type: cell-based; settings: HFF-1, 72 h, read-out: HFF1 viability, IC50
Outline: as §2

[12] = test system: HFF1 non-neoplastic human fibroblasts; test: HFF1 cell proliferation assay; assay type: cell-based; settings: HFF-1, 72 h, read-out: HFF1 prolif., IC50
Outline: as §1

[13] = test system: carbonic anhydrase 9 (CA9) gene; test: Transcriptional analysis of KNS42 cells, CA9 expression; assay type: cell-based, human; settings: 10 μM, 72 hours, versus untreated, p < 0.01
Outline: (§3)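 KNS42 cells in RPMI/10% FBS with pen/strep, 37 °C, 5% CO2, were treated with test compound at 10 for 72 h. Cells were PBS-washed, scraped and pelleted. RNA was TRIzol-extracted, resuspended in DEPC water and quantified by Qubit broad-range assay. Samples underwent DNBSEQ eukaryotic stranded transcriptome resequencing to determine differential expression.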

[14] = test system: spleen tyrosine kinase (SYK) gene; test: Transcriptional analysis of KNS42 cells, SYK expression; assay type: cell-based, human; settings: 10 μM, 72 hours, versus untreated, p < 0.05
Outline: as §3

KNS42 cells = test: Transcriptional analysis of KNS42 cells, differential gene expression; assay type: cell-based, human; settings: 10 μM, 72 hours, fold change ≥ 8, P < 0.05
Outline: as §3

Row | SMILES | pIC50 [2] | MIC (M. tb H37Rv strain [4]) | H37Rv, MIC (M. tb H37Rv strain [4]) | further results
1 | Cc1cc(C)c2cc(C(=O)NC34CC5CC(CC(C5)C3)C4)[nH]c2c1 [Compound 2, N-(1-adamantyl)-4,6-dimethylindole-2-carboxamide] | – | – | – | MIC (M. tb H37Rv strain [1]): 0.012 µM (≈ 0.00387 µg/mL); pIC50 (healthy cells): < 3.70
2 | O=C(NC12CC3CC(CC(C3)C1)C2)c1cc2ccccc2[nH]1 [Compound 3, N-(1-adamantyl)-indole-2-carboxamide] | < 5.00 | – | – | pEC50 [3]: 6.01; Cytotoxicity against human THP-1 cells (human THP-1 cells): non-cytotoxic up to 50
3 | CC(NC(=O)c1cc2ccccc2[nH]1)C12CC3CC(CC(C3)C1)C2 (centres unmarked) [Compound 8a, N-(1-(Adamantan-1-yl)ethyl)-1H-indole-2-carboxamide] | < 5.00 | 6.2 µM (≈ 2 µg/mL) | – | H37Rv, MIC (M. tb H37Rv strain [1]): > 15.5 µM
4 | COc1cccc2[nH]c(C(=O)NC(C)C34CC5CC(CC(C5)C3)C4)cc12 (centres unmarked) [Compound 8b, N-(1-(Adamantan-1-yl)ethyl)-4-methoxy-1H-indole-2-carboxamide] | < 5.00 | – | – | –
5 | COc1ccc2[nH]c(C(=O)NC(C)C34CC5CC(CC(C5)C3)C4)cc2c1 (centres unmarked) [Compound 8c, N-(1-(Adamantan-1-yl)ethyl)-5-methoxy-1H-indole-2-carboxamide] | < 5.00 | < 6 µM | 5.67 µM | –
6 | Cc1ccc2[nH]c(C(=O)NC(C)C34CC5CC(CC(C5)C3)C4)cc2c1 (centres unmarked) [Compound 8d, N-(1-(Adamantan-1-yl)ethyl)-5-methyl-1H-indole-2-carboxamide] | < 5.00 | 2.97 µM (≈ 0.999 µg/mL) | – | –
7 | CC(NC(=O)c1cc2cc(Cl)ccc2[nH]1)C12CC3CC(CC(C3)C1)C2 (centres unmarked) [Compound 8e, N-(1-(Adamantan-1-yl)ethyl)-5-chloro-1H-indole-2-carboxamide] | < 5.00 | – | – | –
8 | CC(NC(=O)c1cc2ccc(Br)cc2[nH]1)C12CC3CC(CC(C3)C1)C2 (centres unmarked) [Compound 8f, N-(1-(Adamantan-1-yl)ethyl)-6-bromo-1H-indole-2-carboxamide] | < 5.00 | 0.62 µM (≈ 0.249 µg/mL) | – | SI (selectivity index) (Vero cells): 64
9 | CC(NC(=O)c1cc2c(Cl)cc(Cl)cc2[nH]1)C12CC3CC(CC(C3)C1)C2 (centres unmarked) [Compound 8g, N-(1-(Adamantan-1-yl)ethyl)-4,6-dichloro-1H-indole-2-carboxamide] | < 5.00 | 0.32 µM (≈ 0.125 µg/mL) | – | SI (selectivity index) (Vero cells): 128
10 | CC(NC(=O)c1cc2c(F)cc(F)cc2[nH]1)C12CC3CC(CC(C3)C1)C2 (centres unmarked) [Compound 8h, N-(1-(Adamantan-1-yl)ethyl)-4,6-difluoro-1H-indole-2-carboxamide] | < 5.00 | – | – | –
11 | O=C(NCc1ccccc1)c1cc2c(F)cc(F)cc2[nH]1 [Compound 9a, N-Benzyl-4,6-difluoro-1H-indole-2-carboxamide] | 5.01 | > 112 µM | >112 µM | pIC50 (BT12 cells (AT/RT) [5]): 6.05; pIC50 (BT12 cells (AT/RT) [6]): 5.13; pIC50 (BT16 cells (AT/RT) [7]): 5.74; pIC50 (BT16 cells (AT/RT) [8]): 5.22; pIC50 [9]: < 5.00; pIC50 [10]: < 5.00; pIC50 [11]: 3.92; pIC50 [12]: 4.19
12 | O=C(NNc1ccccc1)c1cc2c(F)cc(F)cc2[nH]1 [Compound 9b, 4,6-Difluoro-N′-phenyl-1H-indole-2-carbohydrazide] | < 5.00 | > 96 µM | >111 µM | –
13 | O=C(NC(=O)c1cc2c(F)cc(F)cc2[nH]1)c1cccc(F)c1 [Compound 11a, 4,6-Difluoro-N-(3-fluorobenzoyl)-1H-indole-2-carboxamide] | < 5.00 | > 96 µM | >101 µM | –
14 | O=C(NC(=O)c1cc2c(F)cc(F)cc2[nH]1)c1cccc(Cl)c1 [Compound 11b, N-(3-Chlorobenzoyl)-4,6-difluoro-1H-indole-2-carboxamide] | < 5.00 | – | >96 µM | –
15 | O=C(c1cc2c(F)cc(F)cc2[nH]1)N1CCNCC1 [Compound 14, (4,6-Difluoro-1H-indol-2-yl)(piperazin-1-yl)methanone] | < 5.00 | > 121 µM | >121 µM | –
16 | O=C(c1cc2c(F)cc(F)cc2[nH]1)N1CCN(C(=O)C23CC4CC(CC(C4)C2)C3)CC1 [Compound 15, (Adamantan-1-yl)(4-(4,6-difluoro-1H-indole-2-carbonyl)piperazin-1-yl)methanone] | 5.18 | – | >75 µM | pIC50 (BT12 cells (AT/RT) [5]): 5.50; pIC50 (BT12 cells (AT/RT) [6]): < 5.00; pIC50 (BT16 cells (AT/RT) [7]): 5.23; pIC50 (BT16 cells (AT/RT) [8]): < 5.00; pIC50 [9]: < 5.00; pIC50 [10]: < 5.00; pIC50 [11]: 4.71; pIC50 [12]: 4.76; Downregulation of CA9 expression [13]: 15 fold; Downregulation of SYK expression [14]: 9 fold; Number of genes with downregulated expression (KNS42 cells): 9 genes
17 | O=C(NC12CC3CC(CC(C3)C1)C2)c1ccc(NC(=O)c2cc3c(F)cc(F)cc3[nH]2)cc1 [Compound 20, N-(4-((Adamantan-1-yl)carbamoyl)phenyl)-4,6-difluoro-1H-indole-2-carboxamide] | < 5.00 | > 71 µM | >71 µM | –
18 | CC[C@@H](CO)NCCN[C@@H](CC)CO [EMB, ethambutol] | – | – | – | H37Rv, MIC (M. tb H37Rv strain [1]): 1 (ref. [6]) μg mL^−1
19 | NNC(=O)c1ccncc1 [INH, isoniazid] | – | – | – | H37Rv, MIC (M. tb H37Rv strain [1]): 0.04 (ref. [6]) μg mL^−1
